Paper PMC8028158 (ACS Omega, 2021)
Entries after “also recorded” stand apart in the source; their conditions may differ.

What was measured:
[1] = target: T1, mouse TRPC5 (Mus musculus, UniProt Q9QX29); assay: Selectivity Ca2+ assay in TRPC5-expressing HEK293 cells; assay type: cell-based; conditions: 1s 50 μM; induced by 100 μM CCh; Fluo-8
T1 sequence (Q9QX29 1-975): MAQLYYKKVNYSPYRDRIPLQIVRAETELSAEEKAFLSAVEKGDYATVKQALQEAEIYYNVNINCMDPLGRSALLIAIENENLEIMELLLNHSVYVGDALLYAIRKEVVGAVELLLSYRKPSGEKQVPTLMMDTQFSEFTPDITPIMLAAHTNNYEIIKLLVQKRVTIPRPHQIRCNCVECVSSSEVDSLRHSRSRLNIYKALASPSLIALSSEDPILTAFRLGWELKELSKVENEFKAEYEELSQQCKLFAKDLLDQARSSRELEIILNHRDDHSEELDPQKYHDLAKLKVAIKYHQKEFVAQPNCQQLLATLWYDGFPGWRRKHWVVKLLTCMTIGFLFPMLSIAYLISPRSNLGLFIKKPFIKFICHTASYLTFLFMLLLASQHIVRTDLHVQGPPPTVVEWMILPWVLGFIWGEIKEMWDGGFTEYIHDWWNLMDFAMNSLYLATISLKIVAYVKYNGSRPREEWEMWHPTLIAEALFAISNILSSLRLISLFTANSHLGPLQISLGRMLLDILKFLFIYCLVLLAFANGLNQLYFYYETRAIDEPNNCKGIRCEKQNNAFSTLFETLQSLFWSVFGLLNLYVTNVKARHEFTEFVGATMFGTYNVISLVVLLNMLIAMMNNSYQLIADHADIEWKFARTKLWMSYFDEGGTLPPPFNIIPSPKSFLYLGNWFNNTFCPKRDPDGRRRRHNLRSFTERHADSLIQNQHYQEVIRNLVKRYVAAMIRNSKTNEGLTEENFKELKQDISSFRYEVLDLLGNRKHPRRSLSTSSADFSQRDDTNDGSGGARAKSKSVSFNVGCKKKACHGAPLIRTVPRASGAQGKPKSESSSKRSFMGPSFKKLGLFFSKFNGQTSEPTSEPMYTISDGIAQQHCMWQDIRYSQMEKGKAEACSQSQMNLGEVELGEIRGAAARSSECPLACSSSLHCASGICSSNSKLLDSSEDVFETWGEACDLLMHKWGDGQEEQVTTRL

[2] = tested on: MKN-45 cells; assay: MTT cell viability assay, MKN-45; assay type: cell-based, human; conditions: Homo sapiens, MKN-45, 72 h, read-out: IC50 cell proliferation, MKN-45
In short: (§1)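 Cells were seeded at 2000 per well, incubated overnight and exposed to test compound for 72 h. MTT was added for 4 h, formazan was dissolved in DMSO and absorbance was read at 570 nm. Viability was normalized to untreated wells, giving mean ± SEM of three trials. IC50 was calculated from relative survival.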

[3] = tested on: MKN-45 cells; assay: Wound-healing migration assay; assay type: cell-based, human; conditions: 5 μM, 24 h
In short: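 MKN-45 cells were seeded and cultured overnight, then scratched with a pipette tip and treated with test compound. The wound was imaged at 0 and 24 h. The width of the cell-free zone was measured at six positions, and relative migration distance was calculated. A positive-control compound was run alongside.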

[4] = tested on: MKN-45 cells; assay: Boyden chamber / Transwell cell migration assay; assay type: cell-based, human; conditions: 24 h
In short: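 MKN-45 cells in serum-free medium were seeded with test compound on uncoated Transwell membranes (8 μm pores), with complete medium containing 10% FBS in the lower chamber, and left to migrate for 24 h. Cells on the upper surface were removed. Cells on the underside were fixed, stained with crystal violet and counted in six random fields. A positive-control compound was run alongside.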

[5] = target: TRPV1 (Homo sapiens, UniProt Q8NER1); assay: Selectivity Ca2+ assay in TRPV1-expressing HEK293 cells; assay type: cell-based; conditions: 1s 50 μM; Fluo-8
TRPV1, sequence (Q8NER1 whole entry, species assumed): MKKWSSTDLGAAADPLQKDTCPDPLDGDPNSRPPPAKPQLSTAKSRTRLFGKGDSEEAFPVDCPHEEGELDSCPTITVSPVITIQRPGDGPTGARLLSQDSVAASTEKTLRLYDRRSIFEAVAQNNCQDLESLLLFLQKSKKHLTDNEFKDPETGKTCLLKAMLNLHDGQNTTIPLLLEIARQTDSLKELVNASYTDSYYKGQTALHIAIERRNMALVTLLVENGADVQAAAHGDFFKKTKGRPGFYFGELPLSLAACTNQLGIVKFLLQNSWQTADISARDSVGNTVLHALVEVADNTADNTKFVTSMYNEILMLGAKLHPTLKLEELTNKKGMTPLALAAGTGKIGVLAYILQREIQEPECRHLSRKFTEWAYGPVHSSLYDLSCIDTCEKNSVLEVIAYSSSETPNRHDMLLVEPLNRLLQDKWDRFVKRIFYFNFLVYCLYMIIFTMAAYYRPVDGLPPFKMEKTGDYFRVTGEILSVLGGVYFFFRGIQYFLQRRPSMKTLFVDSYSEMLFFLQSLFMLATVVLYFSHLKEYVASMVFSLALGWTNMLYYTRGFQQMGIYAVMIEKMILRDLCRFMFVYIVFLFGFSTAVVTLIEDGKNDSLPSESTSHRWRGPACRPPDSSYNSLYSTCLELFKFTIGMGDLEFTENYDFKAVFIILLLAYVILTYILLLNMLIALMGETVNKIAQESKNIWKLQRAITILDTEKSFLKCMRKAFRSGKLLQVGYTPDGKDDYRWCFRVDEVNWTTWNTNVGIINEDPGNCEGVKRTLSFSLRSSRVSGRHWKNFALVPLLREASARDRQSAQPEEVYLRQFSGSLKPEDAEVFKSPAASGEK

[6] = target: T2, TRPC6 (Mus musculus, UniProt Q61143); assay: Whole-cell voltage clamp of TRPC6 currents evoked by GSK1702934A; assay type: cell-based
T2 sequence (Q61143 1-930): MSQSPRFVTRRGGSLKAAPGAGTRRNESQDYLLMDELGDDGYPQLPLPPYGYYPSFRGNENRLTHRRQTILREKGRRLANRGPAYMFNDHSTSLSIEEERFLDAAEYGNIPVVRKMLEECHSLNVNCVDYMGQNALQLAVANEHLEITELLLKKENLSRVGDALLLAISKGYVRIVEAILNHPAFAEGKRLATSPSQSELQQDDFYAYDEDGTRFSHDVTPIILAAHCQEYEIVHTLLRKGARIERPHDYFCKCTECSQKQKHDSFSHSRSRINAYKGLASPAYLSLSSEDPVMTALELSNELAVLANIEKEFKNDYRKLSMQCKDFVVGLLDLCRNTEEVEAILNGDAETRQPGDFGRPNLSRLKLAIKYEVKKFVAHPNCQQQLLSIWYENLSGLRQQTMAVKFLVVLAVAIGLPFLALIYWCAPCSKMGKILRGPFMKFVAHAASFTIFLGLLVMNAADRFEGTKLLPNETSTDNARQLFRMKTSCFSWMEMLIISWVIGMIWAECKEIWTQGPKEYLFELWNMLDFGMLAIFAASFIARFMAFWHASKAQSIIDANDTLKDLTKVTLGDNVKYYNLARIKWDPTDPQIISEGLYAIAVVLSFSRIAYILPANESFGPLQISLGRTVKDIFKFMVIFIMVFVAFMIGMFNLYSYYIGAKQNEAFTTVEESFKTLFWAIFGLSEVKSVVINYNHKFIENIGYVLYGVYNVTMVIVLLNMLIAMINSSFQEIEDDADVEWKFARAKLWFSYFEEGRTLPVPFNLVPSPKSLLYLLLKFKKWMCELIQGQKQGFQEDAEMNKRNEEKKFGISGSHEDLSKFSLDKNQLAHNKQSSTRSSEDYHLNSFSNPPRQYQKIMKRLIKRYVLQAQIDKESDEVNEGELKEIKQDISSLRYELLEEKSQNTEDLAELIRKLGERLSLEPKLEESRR
In short: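 TRPC6-expressing HEK293 cells were recorded with voltage ramps to obtain current–voltage relationships. Current was activated by GSK1702934A (1 μM) and test compound was applied at varying concentrations. IC50 was derived from a Hill-equation fit of the concentration-response curve.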

[7] = target: TRPA1 (Homo sapiens, UniProt O75762); assay: Selectivity Ca2+ assay in TRPA1-expressing HEK293 cells; assay type: cell-based; conditions: 1s 50 μM; Fluo-8
TRPA1, sequence (O75762 whole entry, species assumed): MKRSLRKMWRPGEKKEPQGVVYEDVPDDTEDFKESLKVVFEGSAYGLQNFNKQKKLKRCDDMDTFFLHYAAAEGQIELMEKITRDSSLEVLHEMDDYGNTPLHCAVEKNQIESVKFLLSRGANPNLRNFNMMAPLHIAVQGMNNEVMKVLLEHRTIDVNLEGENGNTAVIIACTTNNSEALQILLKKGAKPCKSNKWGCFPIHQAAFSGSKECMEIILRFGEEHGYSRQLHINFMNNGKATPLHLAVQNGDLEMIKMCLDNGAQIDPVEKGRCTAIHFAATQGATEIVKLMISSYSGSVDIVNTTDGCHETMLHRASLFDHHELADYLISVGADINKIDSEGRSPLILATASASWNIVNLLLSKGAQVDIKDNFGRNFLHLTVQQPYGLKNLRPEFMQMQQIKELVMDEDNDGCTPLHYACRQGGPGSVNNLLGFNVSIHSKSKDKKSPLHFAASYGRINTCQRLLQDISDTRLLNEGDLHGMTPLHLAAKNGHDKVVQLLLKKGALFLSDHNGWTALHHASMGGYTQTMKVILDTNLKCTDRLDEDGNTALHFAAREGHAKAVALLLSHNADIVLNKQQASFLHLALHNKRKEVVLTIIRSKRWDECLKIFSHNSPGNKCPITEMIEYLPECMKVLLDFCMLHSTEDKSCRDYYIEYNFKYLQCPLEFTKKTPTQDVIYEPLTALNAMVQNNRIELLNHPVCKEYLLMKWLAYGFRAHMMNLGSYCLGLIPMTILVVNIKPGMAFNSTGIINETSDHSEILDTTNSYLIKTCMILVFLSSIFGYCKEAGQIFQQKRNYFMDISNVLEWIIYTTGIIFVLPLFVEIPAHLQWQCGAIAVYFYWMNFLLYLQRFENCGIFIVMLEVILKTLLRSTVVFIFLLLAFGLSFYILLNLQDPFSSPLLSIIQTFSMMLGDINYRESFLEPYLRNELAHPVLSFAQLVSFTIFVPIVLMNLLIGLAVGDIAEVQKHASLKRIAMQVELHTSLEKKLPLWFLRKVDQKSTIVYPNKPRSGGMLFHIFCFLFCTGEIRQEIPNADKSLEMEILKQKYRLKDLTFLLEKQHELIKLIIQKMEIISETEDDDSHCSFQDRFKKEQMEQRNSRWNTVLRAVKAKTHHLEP

[8] = target: TRPM8 (Homo sapiens, UniProt Q7Z2W7); assay: Selectivity Ca2+ assay in TRPM8-expressing HEK293 cells; assay type: cell-based; conditions: 1s 50 μM; Fluo-8
TRPM8, sequence (Q7Z2W7 whole entry, species assumed): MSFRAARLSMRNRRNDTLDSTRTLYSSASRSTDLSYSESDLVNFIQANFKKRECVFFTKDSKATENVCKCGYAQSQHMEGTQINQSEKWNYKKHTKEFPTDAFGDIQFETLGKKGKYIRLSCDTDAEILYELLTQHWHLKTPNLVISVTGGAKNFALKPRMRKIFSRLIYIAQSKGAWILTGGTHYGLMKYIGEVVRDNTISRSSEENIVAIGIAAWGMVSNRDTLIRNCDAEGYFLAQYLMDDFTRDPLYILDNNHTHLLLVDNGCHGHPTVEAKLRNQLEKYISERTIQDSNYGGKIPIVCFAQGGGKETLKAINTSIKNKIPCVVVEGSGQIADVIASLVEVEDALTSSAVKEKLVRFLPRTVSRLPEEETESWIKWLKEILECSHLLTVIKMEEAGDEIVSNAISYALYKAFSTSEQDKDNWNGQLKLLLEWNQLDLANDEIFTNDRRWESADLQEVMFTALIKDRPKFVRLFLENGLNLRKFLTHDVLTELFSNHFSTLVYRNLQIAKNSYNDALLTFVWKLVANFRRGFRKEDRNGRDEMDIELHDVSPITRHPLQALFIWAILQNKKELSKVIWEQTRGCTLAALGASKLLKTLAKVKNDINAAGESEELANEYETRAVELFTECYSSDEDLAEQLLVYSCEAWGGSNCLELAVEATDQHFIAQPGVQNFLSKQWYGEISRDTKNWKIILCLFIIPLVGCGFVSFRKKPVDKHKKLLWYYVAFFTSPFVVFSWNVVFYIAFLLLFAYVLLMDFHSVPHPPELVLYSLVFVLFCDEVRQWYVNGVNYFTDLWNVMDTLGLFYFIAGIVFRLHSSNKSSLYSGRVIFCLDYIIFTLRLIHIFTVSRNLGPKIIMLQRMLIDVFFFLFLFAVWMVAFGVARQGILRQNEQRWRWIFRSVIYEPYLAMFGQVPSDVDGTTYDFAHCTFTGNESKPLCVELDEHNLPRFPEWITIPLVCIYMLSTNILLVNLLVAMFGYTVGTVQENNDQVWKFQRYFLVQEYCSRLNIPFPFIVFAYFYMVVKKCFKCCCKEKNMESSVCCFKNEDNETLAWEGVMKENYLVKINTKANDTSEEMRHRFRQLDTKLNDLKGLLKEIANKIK

[9] = tested on: AGS cells; assay: MTT cell viability assay, AGS; assay type: cell-based, human; conditions: Homo sapiens, AGS, 72 h, read-out: IC50 cell proliferation, AGS
In short: as §1

COc1cccc2sc(N(CCN(C)C)C(=O)c3ccc4c(c3)CCCC4)nc12 [Compound 1s, N-(2-(dimethylamino)ethyl)-N-(4-methoxybenzo[d]thiazol-2-yl)-5,6,7,8-tetrahydronaphthalene-2-carboxamide]
Effect on agonist-induced Ca2+ response, TRPC5 [1]: did not significantly affect; also recorded: no effect | IC50 [2]: 8 ± 0.51 µM | MKN-45 cell migration (wound healing) [3]: inhibited the MKN-45 cell migration | MKN-45 cell invasion (movement through the pores toward chemoattractant) [4]: inhibited | Effect on agonist-induced Ca2+ response, TRPV1 [5]: did not significantly affect | IC50 [6]: 4.19 ± 0.04 µM | Effect on TRPC6 currents ([6]; evoked by GSK1702934A 1 μM, whole-cell voltage clamp): immediately suppressed | Effect on agonist-induced Ca2+ response, TRPA1 [7]: did not significantly affect | Effect on agonist-induced Ca2+ response, TRPM8 [8]: did not significantly affect | IC50 [9]: 12 ± 1.01 µM
